# Measured values as given in ChEMBL document CHEMBL1914423, “New imidazo[2,1-b]thiazole derivatives: synthesis, in vitro anticancer evaluation, and in silico studies” (Eur J Med Chem, 2011).
# How the values were obtained:
# Assay type in all cases: functional
# HL-60(TB) = assay: Anticancer activity against human HL-60(TB) cells assessed as cell growth at 10^-5 M after 48 hrs by SRB assay; conditions: HL-60, 48 h, read-out: Activity
# Method in brief: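 NCI-60 single-dose screen. Cells in RPMI 1640 with 5% FBS and 2 mM L-glutamine were plated at 5000–40,000 cells/well and preincubated 24 h at 37 °C before one compound concentration. Time-zero plates were TCA-fixed at drug addition. For suspension cells, settled cells were fixed with cold TCA, then SRB-stained and read at 515 nm. Percent growth was calculated from time-zero, control and treated absorbances.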
# MOLT-4 = assay: Anticancer activity against human MOLT4 cells assessed as cell growth at 10^-5 M after 48 hrs by SRB assay; conditions: MOLT-4, 48 h, read-out: Activity
# A549 = assay: Anticancer activity against human A549 cells assessed as cell growth at 10^-5 M after 48 hrs by SRB assay; conditions: A549, 48 h, read-out: Activity
# Method in brief: (§1)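 NCI-60 single-dose screen at one concentration. Cells grown in RPMI 1640 with 5% FBS and 2 mM L-glutamine, plated at 5000–40,000 cells/well, and pre-incubated 24 h at 37 °C in 5% CO2 before DMSO-dissolved drug was added. Cells fixed with TCA, SRB-stained, absorbance read at 515 nm. Percent growth calculated against time-zero and untreated control plates.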
# EKVX = assay: Anticancer activity against human EKVX cells assessed as cell growth at 10^-5 M after 48 hrs by SRB assay; conditions: read-out: Activity; method in brief: as §1
# HOP-62 = assay: Anticancer activity against human HOP62 cells assessed as cell growth at 10^-5 M after 48 hrs by SRB assay; conditions: HOP-62, 48 h, read-out: Activity; method in brief: as §1
# NCI-H23 = assay: Anticancer activity against human NCI-H23 cells assessed as cell growth at 10^-5 M after 48 hrs by SRB assay; conditions: NCI-H23, 48 h, read-out: Activity
# NCI-H460 = assay: Anticancer activity against human NCI-H460 cells assessed as cell growth at 10^-5 M after 48 hrs by SRB assay; conditions: NCI-H460, 48 h, read-out: Activity
# NCI-H522 = assay: Anticancer activity against human NCI-H522 cells assessed as cell growth at 10^-5 M after 48 hrs by SRB assay; conditions: NCI-H522, 48 h, read-out: Activity
# COLO 205 = assay: Anticancer activity against human COLO205 cells assessed as cell growth at 10^-5 M after 48 hrs by SRB assay; conditions: COLO 205, 48 h, read-out: Activity; method in brief: as §1
# HCC 2998 = assay: Anticancer activity against human HCC2998 cells assessed as cell growth at 10^-5 M after 48 hrs by SRB assay; conditions: HCC 2998, 48 h, read-out: Activity; method in brief: as §1
# HCT-116 = assay: Anticancer activity against human HCT116 cells assessed as cell growth at 10^-5 M after 48 hrs by SRB assay; conditions: HCT-116, 48 h, read-out: Activity; method in brief: as §1
# SF-539 = assay: Anticancer activity against human SF539 cells assessed as cell growth at 10^-5 M after 48 hrs by SRB assay; conditions: SF-539, 48 h, read-out: Activity
# SNB-75 = assay: Anticancer activity against human SNB75 cells assessed as cell growth at 10^-5 M after 48 hrs by SRB assay; conditions: SNB-75, 48 h, read-out: Activity
# Method in brief: (§2)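 NCI-60 single-dose screen: cells in RPMI 1640 with 5% FBS and 2 mM L-glutamine, plated at 5000–40,000 cells/well by doubling time, and preincubated 24 h at 37 °C. Compound given at one concentration from DMSO stock. Cells TCA-fixed and SRB-stained, absorbance at 515 nm. Percent growth relative to time-zero and untreated controls; inhibition % = 100 − growth %.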
# U-251 = assay: Anticancer activity against human U251 cells assessed as cell growth at 10^-5 M after 48 hrs by SRB assay; conditions: U-251, 48 h, read-out: Activity; method in brief: as §2
# LOX IMVI = assay: Anticancer activity against human LOXIMVI cells assessed as cell growth at 10^-5 M after 48 hrs by SRB assay; conditions: read-out: Activity; method in brief: as §1
# M14 = assay: Anticancer activity against human M14 cells assessed as cell growth at 10^-5 M after 48 hrs by SRB assay; conditions: M14, 48 h, read-out: Activity; method in brief: as §1
# SK-MEL-28 = assay: Anticancer activity against human SK-MEL-28 cells assessed as cell growth at 10^-5 M after 48 hrs by SRB assay; conditions: SK-MEL-28, 48 h, read-out: Activity
# UACC-62 [1] = assay: Anticancer activity against human UACC62 cells assessed as cell growth at 10^-5 M after 48 hrs by SRB assay; conditions: UACC-62, 48 h, read-out: Activity; method in brief: as §2
# OVCAR-3 = assay: Anticancer activity against human OVCAR3 cells assessed as cell growth at 10^-5 M after 48 hrs by SRB assay; conditions: OVCAR-3, 48 h, read-out: Activity
# OVCAR-4 = assay: Anticancer activity against human OVCAR4 cells assessed as cell growth at 10^-5 M after 48 hrs by SRB assay; conditions: OVCAR-4, 48 h, read-out: Activity
# ACHN = assay: Anticancer activity against human ACHN cells assessed as cell growth at 10^-5 M after 48 hrs by SRB assay; conditions: read-out: Activity; method in brief: as §1
# RXF 393 = assay: Anticancer activity against human RXF393 cells assessed as cell growth at 10^-5 M after 48 hrs by SRB assay; conditions: RXF 393, 48 h, read-out: Activity
# SN12C = assay: Anticancer activity against human SN12C cells assessed as cell growth at 10^-5 M after 48 hrs by SRB assay; conditions: read-out: Activity
# DU-145 = assay: Anticancer activity against human DU145 cells assessed as cell growth at 10^-5 M after 48 hrs by SRB assay; conditions: DU-145, 48 h, read-out: Activity; method in brief: as §1
# MDA-MB-231 = assay: Anticancer activity against human MDA-MB-231 cells assessed as cell growth at 10^-5 M after 48 hrs by SRB assay; conditions: MDA-MB-231, 48 h, read-out: Activity; method in brief: as §1
# BT-549 = assay: Anticancer activity against human BT549 cells assessed as cell growth at 10^-5 M after 48 hrs by SRB assay; conditions: BT-549, 48 h, read-out: Activity; method in brief: as §1
# MDA-MB-468 = assay: Anticancer activity against human MDA-MB-468 cells assessed as cell growth at 10^-5 M after 48 hrs by SRB assay; conditions: MDA-MB-468, 48 h, read-out: Activity
# UACC-62 [2] = assay: Anticancer activity against human UACC62 cells after 48 hrs by SRB assay; conditions: UACC-62, 48 h; for CC50: read-out: LC50 (the source's name)
# Method in brief: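 NCI-60 five-dose mode: cells in RPMI 1640 with 5% FBS and 2 mM glutamine, plated at 5000–40,000 cells/well, and preincubated 24 h, with time-zero plates TCA-fixed. Drug given at five concentrations (10-fold or ½-log serial dilutions). Cold TCA fixation 60 min at 4 °C, SRB stain, Tris solubilization, A515. IC50 taken where [(Ti−Tz)/(C−Tz)]×100 = 50.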
Structure (SMILES),growth at 10 µM (HL-60(TB)),growth at 10 µM (MOLT-4),growth at 10 µM (A549),growth at 10 µM (EKVX),growth at 10 µM (HOP-62),growth at 10 µM (NCI-H23),growth at 10 µM (NCI-H460),growth at 10 µM (NCI-H522),growth at 10 µM (COLO 205),growth at 10 µM (HCC 2998),growth at 10 µM (HCT-116),growth at 10 µM (SF-539),growth at 10 µM (SNB-75),growth at 10 µM (U-251),growth at 10 µM (LOX IMVI),growth at 10 µM (M14),growth at 10 µM (SK-MEL-28),growth at 10 µM (UACC-62 [1]),growth at 10 µM (OVCAR-3),growth at 10 µM (OVCAR-4),also measured
COc1cccc(-c2nc3sccn3c2-c2ccnc(NCCNC(=O)Nc3cccc(C(F)(F)F)c3)n2)c1,62.8%,36.7%,44.4%,61.5%,98.9%,83.8%,45.1%,47.7%,57.6%,40.8%,44.6%,77.9%,71.8%,58.1%,44.3%,39.2%,78.4%,50.5%,66.3%,91.1%,growth at 10 µM (ACHN): 46.2%; growth at 10 µM (RXF 393): 6.3%; growth at 10 µM (SN12C): 68.8%; growth at 10 µM (DU-145): 79.8%; growth at 10 µM (MDA-MB-231): 43.6%; growth at 10 µM (BT-549): 71.9%; growth at 10 µM (MDA-MB-468): 39.6%; GI50 (UACC-62 [2]): 2.55 µM; TGI (UACC-62 [2]): 7.48 µM; CC50 (UACC-62 [2]): 27.7 µM
O=C(NCCNc1nccc(-c2c(-c3cccc(O)c3)nc3sccn23)n1)Nc1cccc(C(F)(F)F)c1,36.4%,59.8%,39.3%,91.2%,83.5%,96.2%,80.1%,-5.9%,53.2%,23%,56.8%,98.5%,66.2%,81.6%,64.5%,-21.7%,48.8%,29.4%,76.7%,110%,growth at 10 µM (ACHN): 85.1%; growth at 10 µM (RXF 393): 26.2%; growth at 10 µM (SN12C): 70.7%; growth at 10 µM (DU-145): 89%; growth at 10 µM (MDA-MB-231): 37.7%; growth at 10 µM (BT-549): 41.1%; growth at 10 µM (MDA-MB-468): -40.6%; GI50 (UACC-62 [2]): 1.94 µM; TGI (UACC-62 [2]): 6.51 µM; CC50 (UACC-62 [2]): 28.2 µM
O=C(NCCNc1nccc(-c2c(-c3cccc(O)c3)nc3sccn23)n1)c1ccccc1,93.3%,67.1%,56.3%,94.2%,119%,82.6%,42.4%,72.7%,48.5%,97.8%,42.5%,73.2%,54.4%,61.9%,23.2%,15.3%,37.8%,0.9%,92.3%,98%,growth at 10 µM (ACHN): 60.5%; growth at 10 µM (RXF 393): 62.6%; growth at 10 µM (SN12C): 66.4%; growth at 10 µM (DU-145): 90.5%; growth at 10 µM (MDA-MB-231): 80%; growth at 10 µM (BT-549): 61.4%; growth at 10 µM (MDA-MB-468): 54.7%; GI50 (UACC-62 [2]): 0.211 µM; TGI (UACC-62 [2]): 1.37 µM; CC50 (UACC-62 [2]): 25.2 µM
O=C(NCCNc1nccc(-c2c(-c3cccc(O)c3)nc3sccn23)n1)c1ccccc1O,59.8%,46.2%,43.3%,66.8%,114%,57.4%,57%,29%,66.5%,81%,25.9%,61.9%,40.6%,61.6%,33.5%,16.7%,41.4%,0.53%,60.2%,96.2%,growth at 10 µM (ACHN): 46.1%; growth at 10 µM (RXF 393): 50.9%; growth at 10 µM (SN12C): 48%; growth at 10 µM (DU-145): 67.2%; growth at 10 µM (MDA-MB-231): 48.4%; growth at 10 µM (BT-549): 45.7%; growth at 10 µM (MDA-MB-468): 52%; GI50 (UACC-62 [2]): 8.32 µM; TGI (UACC-62 [2]): 96.9 µM; CC50 (UACC-62 [2]): > 100 µM
